Experimental data pooled from the literature.
Cell line: U-87 MG
Read-out: cell growth or viability

Structure (SMILES)	test	conditions	endpoint	result
Fc1ccc2[nH]cc(CNCC3(N4CCC(F)C4)COC3)c2c1 (centres unmarked)		30 µM, 48 h	viability	94.6%
Cn1nnc2c(C(N)=O)ncn2c1=O	MTT	72 h	IC50	596 µM
COc1cccc2c1C(=O)c1c(O)c3c(c(O)c1C2=O)C[C@@](O)(C(=O)CO)C[C@@H]3O[C@H]1C[C@H](N)[C@H](O)[C@H](C)O1	WST-1	72 h	IC50	0.04 µM
Fc1ccc2c(CNCC3(N4CCC(F)C4)COC3)c[nH]c2c1 (centres unmarked)		30 µM, 48 h	viability	97.6%
Cc1ccc(C(=O)Nc2ccc(Oc3cc4cnn(C)c4cc3-c3cn[nH]c3)c(F)c2)c(=O)n1-c1ccc(F)cc1	ATP luminescence		IC50	0.129 µM
Cn1nnc2c(C(N)=O)ncn2c1=O	resazurin	7 days	IC50	51 µM
c1cc2cc(CNCC3(N4CCCC4)COC3)ccc2[nH]1		30 µM, 48 h	viability	98.6%
Oc1c(C(c2ccc(F)cc2)N2CCCCC2)ccc2c1CCC2 (centres unmarked)	MTT	30 µM	inhibition	28%
c1cc2c(cc1CNCC1(N3CCCC3)COC1)OCCO2		30 µM, 48 h	viability	95.7%
Cn1nnc2c(-c3ccccc3)ncn2c1=O	resazurin	7 days	IC50	9 µM
COc1cc(Nc2nccc(-c3cnn4nc(OC)ccc34)n2)cc(C(F)(F)F)c1	ATP luminescence		IC50	0.84 µM
CCN(CC)C(=O)c1ncn2c(=O)n(C)nnc12	resazurin	7 days	IC50	80 µM
COc1cccc2c1C(=O)c1c(O)c3c(c(O)c1C2=O)C[C@@](O)(C(=O)CO)C[C@@H]3O[C@H]1C[C@H](N)[C@H](O)[C@H](C)O1	SRB		IC50	0.1 µM
Cc1cc(NC(=O)c2cccc3cc(-c4cccc5[nH]nc(N)c45)ccc23)ccc1F	CCK-8	72 h	IC50	> 20 µM
Cn1nnc2c(Cl)ncn2c1=O	resazurin	7 days	IC50	15 µM
FC1CCN(C2(CNCc3ccc(-c4ccccc4)o3)COC2)C1 (centres unmarked)		30 µM, 48 h	viability	46.6%
CC(C)C[C@H](NC(=O)[C@H](Cc1ccccc1)NC(=O)c1cnccn1)B(O)O	ATP luminescence		IC50	0.02 µM
